Experimental data from PMC2831464 (Clinical cancer research : an official journal of the …, 2010).
Entries after “also recorded” stand apart in the source; their conditions may differ.

Tests used:
[1] = Phase I dose escalation: dose limiting toxicities, MTD and CTCAE 3.0 toxicities; type: in vivo, human
Outline: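 Adults (>18 y) had refractory solid tumors, ECOG ≤2 and adequate marrow, hepatic and renal function. Test compound in 5% dextrose (0.05–0.5 mg/mL) was given as a 1-h IV infusion daily × 5 every 21 days, within 4 h of reconstitution. Premedication was oral dexamethasone, ondansetron, loratadine, famotidine and diphenhydramine. […] DLTs were assessed in cycle 1 by CTCAE v3.0. MTD was the level below that giving DLT in ≥2 patients.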

[2] = Exposure-toxicity relationship, sigmoid E-max model; type: in vivo, human
Outline: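 Patients received a 1-h IV infusion of test compound daily × 5 every 21 days. Toxicity measure was the cycle 1 nadir of ANC and platelets, expressed as % decrease. Exposure metrics were total test compound AUC (day 1, cycle 1) and administered daily dosage level. Total rather than lactone parameters were used.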

[3] = system: UGT1A1; conditions: cited from earlier work
[4] = system: UGT1A8; conditions: cited from earlier work
[5] = system: CYP3A4; conditions: in-vitro data; cited from earlier work
[6] = CTCAE related toxicities, Blood/bone marrow
[7] = CTCAE related toxicities, Cardiac general
[8] = CTCAE related toxicities, Constitutional symptoms
[9] = CTCAE related toxicities, Dermatology/skin
[10] = CTCAE related toxicities, Gastrointestinal
[11] = CTCAE related toxicities, Hemorrhage/bleeding
[12] = CTCAE related toxicities, Infection
[13] = CTCAE related toxicities, Metabolic/laboratory
[14] = CTCAE related toxicities, Musculoskeletal
[15] = CTCAE related toxicities, Neurology
[16] = CTCAE related toxicities, Pulmonary
[17] = cycle 1, all patients, sigmoid E-max model
[18] = total AR-67 AUC day 1 of cycle 1, sigmoid E-max model

CC[C@@]1(O)C(=O)OCc2c1cc1n(c2=O)Cc2c-1nc1ccc(O)cc1c2[Si](C)(C)C(C)(C)C [AR-67, 7-t-butyldimethylsilyl-10-hydroxycamptothecin]
Common Grade 3 and 4 toxicities: anemia ([1]; 26 patients, all dosage levels): 11.5% | Common Grade 3 and 4 toxicities: fatigue ([1]; 26 patients, all dosage levels): 15.4% | Common Grade 3 and 4 toxicities: leukopenia (leukocytopenia) ([1]; 26 patients, all dosage levels): 23% | Common Grade 3 and 4 toxicities: neutropenia ([1]; 26 patients, all dosage levels): 11.5% | Common Grade 3 and 4 toxicities: thrombocytopenia ([1]; 26 patients, all dosage levels): 15.4% | Diarrhea ([1]; 26 patients, all dosage levels): No diarrhea; also recorded: none of the patients experienced | Infusion related allergic (hypersensitivity) reactions ([1]; 26 patients, premedicated, cremophor-ethanol formulation): none of the patients experienced; also recorded: no patients exhibited hypersensitivity reactions | Hemoglobin, Grade 1 [1, 6]: 8 | Hemoglobin, Grade 2 [1, 6]: 12 | Hemoglobin, Grade 3 [1, 6]: 6 | Hemoglobin, Grade 4 [1, 6]: 0 | Hemoglobin, Total [1, 6]: 26 | Leukocytes (total WBC), Grade 1 [1, 6]: 18 | Leukocytes (total WBC), Grade 2 [1, 6]: 15 | Leukocytes (total WBC), Grade 3 [1, 6]: 8 | Leukocytes (total WBC), Grade 4 [1, 6]: 0 | Leukocytes (total WBC), Total [1, 6]: 41 | Monocytopenia, Grade 1 [1, 6]: 0 | Monocytopenia, Grade 2 [1, 6]: 0 | Monocytopenia, Grade 3 [1, 6]: 0 | Monocytopenia, Grade 4 [1, 6]: 1 | Monocytopenia, Total [1, 6]: 1 | Neutrophils/granulocytes (ANC/AGC), Grade 1 [1, 6]: 3 | Neutrophils/granulocytes (ANC/AGC), Grade 2 [1, 6]: 10 | Neutrophils/granulocytes (ANC/AGC), Grade 3 [1, 6]: 5 | Neutrophils/granulocytes (ANC/AGC), Grade 4 [1, 6]: 1 | Neutrophils/granulocytes (ANC/AGC), Total [1, 6]: 19 | Platelets, Grade 2 [1, 6]: 8 | Platelets, Grade 3 [1, 6]: 9 | Hypotension, Grade 1 [1, 7]: 0 | Hypotension, Grade 2 [1, 7]: 1 | Hypotension, Grade 3 [1, 7]: 0 | Hypotension, Grade 4 [1, 7]: 0 | Hypotension, Total [1, 7]: 1 | Fatigue (asthenia, lethargy, malaise), Grade 1 [1, 8]: 4 | Fatigue (asthenia, lethargy, malaise), Grade 3 [1, 8]: 8 | Fatigue (asthenia, lethargy, malaise), Grade 4 [1, 8]: 0 | Fatigue (asthenia, lethargy, malaise), Total [1, 8]: 26 | Fever (in the absence of neutropenia), Grade 1 [1, 8]: 0 | Fever (in the absence of neutropenia), Grade 2 [1, 8]: 1 | Fever (in the absence of neutropenia), Grade 3 [1, 8]: 0 | Fever (in the absence of neutropenia), Grade 4 [1, 8]: 0 | Fever (in the absence of neutropenia), Total [1, 8]: 1 | Insomnia, Grade 1 [1, 8]: 2 | Insomnia, Grade 2 [1, 8]: 5 | Insomnia, Grade 3 [1, 8]: 0 | Insomnia, Grade 4 [1, 8]: 0 | Insomnia, Total [1, 8]: 7 | Weight loss, Grade 1 [1, 8]: 2 | Weight loss, Grade 2 [1, 8]: 0 | Weight loss, Grade 3 [1, 8]: 0 | Weight loss, Grade 4 [1, 8]: 0 | Weight loss, Total [1, 8]: 2 | Nail changes, Grade 1 [1, 9]: 1 | Nail changes, Grade 2 [1, 9]: 0 | Nail changes, Grade 3 [1, 9]: 0 | Nail changes, Grade 4 [1, 9]: 0 | Nail changes, Total [1, 9]: 1 | Pruritus/itching/Dry skin/Flushing, Grade 2 [1, 9]: 0 | Pruritus/itching/Dry skin/Flushing, Grade 3 [1, 9]: 0 | Pruritus/itching/Dry skin/Flushing, Grade 4 [1, 9]: 0 | Pruritus/itching/Dry skin/Flushing, Total [1, 9]: 7 | Rash/desquamation, Grade 1 [1, 9]: 2 | Rash/desquamation, Grade 2 [1, 9]: 1 | Rash/desquamation, Grade 3 [1, 9]: 0 | Rash/desquamation, Grade 4 [1, 9]: 0 | Rash/desquamation, Total [1, 9]: 3 | Anorexia/Taste Alteration, Grade 1 [1, 10]: 4 | Anorexia/Taste Alteration, Grade 3 [1, 10]: 1 | Anorexia/Taste Alteration, Grade 4 [1, 10]: 0 | Anorexia/Taste Alteration, Total [1, 10]: 12 | Constipation/Dehydration, Grade 1 [1, 10]: 6 | Constipation/Dehydration, Grade 2 [1, 10]: 8 | Constipation/Dehydration, Grade 3 [1, 10]: 0 | Constipation/Dehydration, Grade 4 [1, 10]: 0 | Mucositis/stomatitis, Grade 1 [1, 10]: 2 | Mucositis/stomatitis, Grade 2 [1, 10]: 0 | Mucositis/stomatitis, Grade 3 [1, 10]: 0 | Mucositis/stomatitis, Grade 4 [1, 10]: 0 | Mucositis/stomatitis, Total [1, 10]: 2 | Nausea, Grade 2 [1, 10]: 0 | Nausea, Grade 3 [1, 10]: 0 | Nausea, Grade 4 [1, 10]: 0 | Hemorrhage, GI - Duodenum, Grade 1 [1, 11]: 0 | Hemorrhage, GI - Duodenum, Grade 2 [1, 11]: 0 | Hemorrhage, GI - Duodenum, Grade 3 [1, 11]: 1 | Hemorrhage, GI - Duodenum, Grade 4 [1, 11]: 0 | Hemorrhage, GI - Duodenum, Total [1, 11]: 1 | Febrile neutropenia, Grade 1 [1, 12]: 0 | Febrile neutropenia, Grade 2 [1, 12]: 0 | Febrile neutropenia, Grade 3 [1, 12]: 1 | Febrile neutropenia, Grade 4 [1, 12]: 2 | Febrile neutropenia, Total [1, 12]: 3 | Infection - ANC grade 0–2, Grade 1 [1, 12]: 3 | Infection - ANC grade 0–2, Grade 2 [1, 12]: 4 | Infection - ANC grade 0–2, Grade 3 [1, 12]: 0 | Infection - ANC grade 0–2, Grade 4 [1, 12]: 2 | Infection - ANC grade 0–2, Total [1, 12]: 9 | Infection with unknown ANC, Grade 1 [1, 12]: 2 | Infection with unknown ANC, Grade 2 [1, 12]: 1 | Infection with unknown ANC, Grade 3 [1, 12]: 0 | Infection with unknown ANC, Grade 4 [1, 12]: 0 | Infection with unknown ANC, Total [1, 12]: 3 | ALT, SGPT, Alkaline Phosphatase, Grade 1 [1, 13]: 8 | ALT, SGPT, Alkaline Phosphatase, Grade 2 [1, 13]: 0 | ALT, SGPT, Alkaline Phosphatase, Grade 3 [1, 13]: 0 | ALT, SGPT, Alkaline Phosphatase, Grade 4 [1, 13]: 0 | ALT, SGPT, Alkaline Phosphatase, Total [1, 13]: 8 | Electrolyte abnormalities, Grade 1 [1, 13]: 8 | Electrolyte abnormalities, Grade 2 [1, 13]: 0 | Electrolyte abnormalities, Grade 3 [1, 13]: 0 | Electrolyte abnormalities, Grade 4 [1, 13]: 0 | Electrolyte abnormalities, Total [1, 13]: 8 | Extremity-lower (gait/walking), Grade 1 [1, 14]: 1 | Extremity-lower (gait/walking), Grade 2 [1, 14]: 0 | Extremity-lower (gait/walking), Grade 3 [1, 14]: 0 | Extremity-lower (gait/walking), Grade 4 [1, 14]: 0 | Extremity-lower (gait/walking), Total [1, 14]: 1 | Muscle weakness – Lower extremity, Grade 1 [1, 14]: 0 | Muscle weakness – Lower extremity, Grade 2 [1, 14]: 3 | Muscle weakness – Lower extremity, Grade 3 [1, 14]: 1 | Muscle weakness – Lower extremity, Grade 4 [1, 14]: 0 | Muscle weakness – Lower extremity, Total [1, 14]: 4 | Dizziness, Grade 1 [1, 15]: 0 | Dizziness, Grade 2 [1, 15]: 1 | Dizziness, Grade 3 [1, 15]: 0 | Dizziness, Grade 4 [1, 15]: 0 | Dizziness, Total [1, 15]: 1 | Neuropathy: sensory, Grade 1 [1, 15]: 1 | Neuropathy: sensory, Grade 2 [1, 15]: 0 | Neuropathy: sensory, Grade 3 [1, 15]: 0 | Neuropathy: sensory, Grade 4 [1, 15]: 0 | Neuropathy: sensory, Total [1, 15]: 1 | Dyspnea, Grade 1 [1, 16]: 1 | Dyspnea, Grade 2 [1, 16]: 0 | Dyspnea, Grade 3 [1, 16]: 0 | Dyspnea, Grade 4 [1, 16]: 0 | Dyspnea, Total [1, 16]: 1 | Hiccoughs (hiccups, singultus), Grade 1 [1, 16]: 2 | Hiccoughs (hiccups, singultus), Grade 2 [1, 16]: 1 | Hiccoughs (hiccups, singultus), Grade 3 [1, 16]: 0 | Hiccoughs (hiccups, singultus), Grade 4 [1, 16]: 0 | Hiccoughs (hiccups, singultus), Total [1, 16]: 3 | DLT per Cohort ([1]; Level 5.5, 7.5 mg/m2/day daily × 5, n=7, cycle 1): one of seven | DLT per Cohort ([1]; Level 6, 8.9 mg/m2/day daily × 5, n=4, cycle 1): two of four | Day of ANC and platelet nadir ([1]; MTD level, cycle 1, recovered prior to day 22): 10 to 14 days | maximum tolerated dosage (MTD) ([1]; iv over 1 hour daily × 5, every 21 days): 7.5 mg/m^2/day | Patients with dose limiting toxicities ([1]; of 26 patients, 9 dosage levels): 5 patients | recommended phase II dosage ([1]; ×5 q 21 days): 7.5 mg/m^2/day | dosage level ED50 (95% CI) for % decrease in ANC [2, 17]: 6.1 (4.3 – 8.7) mg/m^2 | dosage level ED50 (95% CI) for % decrease in platelets [2, 17]: 4.9 (3.2 – 7.6) mg/m^2 | AUC ED50 (95% CI) for % decrease in ANC [2, 18]: 323.6 (231.9 – 451.6) hr*ng/mL | AUC ED50 (95% CI) for % decrease in platelets [2, 18]: 364.2 (249.4 – 531.9) hr*ng/mL | UGT1A1 mediated glucuronidation [3]: does not undergo | metabolism by UGT1A8 [4]: extensively metabolized | substrate for CYP3A4 [5]: is a substrate
